Screening data from PubChem.
CHO parental Ca: ATP-evoked calcium signal inhibitors, parental CHO, primary screen, counter-screen for OX1R antagonist project, cell-based, fluorescence, Fluo-8 calcium dye; AID 463079, 2010; inhibition, % at 5.6 µM; parental CHO-K1, ATP-induced calcium, Fluo-8 fluorescence; actives 0.63% (n = 330,000);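 active = inhibition above that plate's mean sample inhibition plus 3 SD, cut at about 26% in these data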;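 also: 0% = ATP-challenged DMSO wells and 100% = DMSO wells without ATP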
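test system = CHO parental line | reagent = ATP stimulus | measured by = intracellular calcium via Fluo-8 no-wash fluorescent dye | control set = ATP and no-ATP DMSO wells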
TAAR1 antagonist: human TAAR1 antagonists, primary screen, Fluo-8 calcium fluorescence, CHO RD-HGA16 cells; Trace amine-associated receptor 1 (Homo sapiens), Q96RJ0; antagonist; inhibition, % at 3 µM; actives 1.5% (n = 360,000);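 active = inhibition above a per-plate cutoff, the mean inhibition of test compounds on that plate plus 3 SD, cut at about 49% in these data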;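 also: 0% = DMSO plus EC80 beta-PEA response and 100% = DMSO alone without agonist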
Target sequence (Q96RJ0 whole entry, looked up): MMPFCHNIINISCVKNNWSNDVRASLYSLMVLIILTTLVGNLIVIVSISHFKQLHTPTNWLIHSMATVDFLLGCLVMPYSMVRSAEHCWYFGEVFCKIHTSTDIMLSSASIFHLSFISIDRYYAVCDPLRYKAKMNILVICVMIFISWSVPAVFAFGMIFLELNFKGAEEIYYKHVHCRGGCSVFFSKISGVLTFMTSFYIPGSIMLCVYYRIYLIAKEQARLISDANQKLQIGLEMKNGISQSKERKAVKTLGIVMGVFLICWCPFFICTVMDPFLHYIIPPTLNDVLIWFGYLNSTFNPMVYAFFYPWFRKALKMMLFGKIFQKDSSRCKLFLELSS
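Material: RD-HGA16 CHO cells with stable hTAAR1 and Gα16; Dosing: single nominal final test compound concentration of 3 µM; Schedule: seeding 17-24 h prior, 75-min 37 °C, 30-min RT dye loading; Detection: kinetic Fluo-8 calcium fluorescence measurement; Measure: % inhibition from peak post-agonist over basal fluorescence ratio; Benchmarks: vehicle and agonist controls.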
OX1R antag-1: OX1R (HCRTR1) antagonists, primary screen, fluorescence, CHO/OX1R cells, Fluo-8 calcium, orexin A. Orexin/Hypocretin receptor type 1 (Homo sapiens), O43613. actives 0.43% (n = 330,000). AID 434989, 2010. Fluo-8 calcium fluorescence. inhibition, % at 5 µM;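 active = inhibition above its plate's threshold, mean inhibition of all tested compounds on the plate plus 3 SD, cut at about 37% in these data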;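 also: 0% = orexin A challenge wells and 100% = SB-334867-A antagonist wells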
OX1R antag-2: antagonists of human orexin 1 receptor (OX1R) | Orexin/Hypocretin receptor type 1 (Homo sapiens), O43613 | OX1R-expressing cells, FRET antagonist read-out | inhibition, % at 6.6 µM | actives 1.8% (n = 330,000); in the data active = inhibition mostly above about 38%, no sharp cut-off; inactive = mostly below about 40%;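 also: 0% = agonist challenge alone and 100% = reference antagonist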
GPR7 antag: GPR7 receptor antagonists, primary screen, cell-based, fluorescence, single concentration; GPR7-expressing cells, fluorescence antagonist assay; Neuropeptides B/W receptor type 1 (Homo sapiens), P48145; inhibition, % at 4.4 µM; AID 1861, 2009; actives 1.1% (n = 290,000); in the data active = inhibition above about 16%, passing the limit was not always enough;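 also: cells stimulated with the agonist NPW; 0% = agonist with vehicle and 100% = vehicle without agonist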
Target sequence (P48145 whole entry, looked up): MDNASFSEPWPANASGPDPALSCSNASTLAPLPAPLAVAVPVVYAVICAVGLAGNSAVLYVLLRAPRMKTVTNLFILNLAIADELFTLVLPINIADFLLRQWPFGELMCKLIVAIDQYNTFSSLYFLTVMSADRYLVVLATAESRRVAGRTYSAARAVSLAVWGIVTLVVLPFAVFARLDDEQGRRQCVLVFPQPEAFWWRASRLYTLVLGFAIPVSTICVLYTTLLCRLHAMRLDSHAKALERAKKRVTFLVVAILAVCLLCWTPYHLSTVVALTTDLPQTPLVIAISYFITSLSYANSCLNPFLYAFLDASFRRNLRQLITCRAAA
TAAR1 agonist: human TAAR1 agonists, primary screen, Fluo-8 calcium fluorescence, CHO RD-HGA16 cells; Trace amine-associated receptor 1 (Homo sapiens), Q96RJ0; vehicle wells 0%, saturating PEA agonist 100%; activation, % at 3 µM; actives 0.99% (n = 360,000); AID 624467, 2012;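 active = activation above the mean activation of all test compounds in the run plus 3 SD, cut at about 38% in these data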
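Signal – calcium-sensitive Fluo-8 signal, excitation 470-495, emission 515-575 nm · System – RD-HGA16 (CHO) cells co-expressing Gα16 and hTAAR1 · Incubation – 17-24 h seeding, 75 min 37 °C dye, 30 min RT · Compound dosing – 3 µM single concentration · Repeats – no replicates (n 1)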
Starred values were filed as active, the others as inactive; . = no result shown. Most compounds without a hit are left out; they make up all but 4.5% or so of the library.

SMILES | CHO parental Ca | TAAR1 antagonist | OX1R antag-1 | OX1R antag-2 | GPR7 antag | TAAR1 agonist
CCN(CC)c1ccc2c(c1)CCCN2 | -4 | . | -22 | 85* | -5 | .
COc1ccc2c(CN3CCN(Cc4ccccc4)CC3)cc(=O)oc2c1 | . | 2 | . | . | . | -1
Cc1ccc(C(=O)OCC(=O)N(Cc2ccccc2)C(C)C)cc1C | -26 | -2 | 9 | 36* | . | 3
O=C(NCc1ccccn1)c1cc(-c2ccccc2)nc2ccccc12 | -18 | -5 | -27 | 22 | -8 | 0
NC1=NC[C@H](Cc2ccccc2)N1CCCCC1CCCCC1 | 74* | 58* | 75* | -12 | . | 33
NS(=O)(=O)c1cccc(NC(=O)COC(=O)C2(c3cccc(F)c3)CCCC2)c1 | -10 | 52* | -8 | 14 | 2 | 6
COc1ccc(NC(=O)CN(C)C(=O)CN2C(=O)c3ccc([N+](=O)[O-])cc3C2=O)cc1 | 7 | -12 | 0 | 61* | -1 | 0
CCCCNC(=O)C[C@H]1C[C@@]2(C(=O)OC)C(=C[C@H](C(C)(C)C)O[C@@H]2C)N(Cc2ccccc2)C1=O | . | -42 | . | . | . | -2
CCOC(=O)C1=C(C(=O)OCC)C2N(Cc3ccc(C(F)(F)F)cc3)c3ccccc3[C@@]23C[C@@H](C(=O)OC)N(S(=O)(=O)c2cccs2)C3=N1 (stereo partly drawn) | . | -30 | . | . | . | 4
C=CC[C@H](CC(=O)N(CCO)Cc1ccccc1)C(=O)NC[C@@H](OC(=O)[C@@H](CC=C)Cc1ccc(F)cc1)c1ccccc1 | -14 | 56* | 10 | 7 | . | 11
CC(C)c1nc(CNC(=O)C2CCC(=O)N(CCc3ccc(Cl)cc3)C2)no1 (stereo not drawn) | 1 | -10 | -7 | 4 | -20 | 0
Cc1oc2c(c1C(=O)c1ccc(Cl)cc1)C(=O)C(=O)c1ccccc1-2 | . | 28 | . | . | 28* | 13
COc1ccccc1S(=O)(=O)N(C)C[C@H]1Oc2cc(Br)ccc2S(=O)(=O)N([C@H](C)CO)C[C@H]1C | . | 20 | . | . | . | 7
Cc1ccc(C2c3c(-c4ccccc4O)n[nH]c3C(=O)N2Cc2ccncc2)cc1 (stereo not drawn) | -14 | 3 | -36 | 19 | 20* | 10
CC1Sc2ccc(C(=O)Nc3ccccc3OC(F)F)cc2NC1=O (stereo not drawn) | -8 | 2 | -17 | 2 | . | 3
NC(=O)c1c(NC(=O)c2ccc(F)cc2)sc2c1CCC2 | -21 | 11 | -4 | 51* | -14 | 0
COC(=O)[C@]12C[C@H](CC(=O)NCCCCc3ccccc3)C(=O)N(Cc3ccccc3)C1=C[C@H](C(C)C)O[C@@H]2C1CC1 | . | -57 | . | . | . | 0
Cc1ccc(CN2CC=CS2(=O)=O)cc1 | . | 4 | . | . | . | 1
COc1ccccc1NC(=O)c1cc2cc(Br)ccc2cc1O | 45* | 24 | 10 | 19 | 6 | 7
CC(=O)c1ccc(NC(=O)COC(=O)/C=C/c2cccs2)cc1 | -16 | 19 | 26 | 50* | . | 12
CC(C)c1ccc(NC(=O)Nc2nc(C(N)CCc3ccccc3)cs2)cc1 (stereo not drawn) | . | 33 | . | . | . | 42*
Cc1ccc(C2(CCNC(C)c3cccs3)CCOC(C(C)C)C2)cc1 (stereo not drawn) | . | 5 | . | . | 10 | 4
COc1ccc(C2=NS(=O)(=O)N(C)C(C(=O)Nc3ccc(C(C)=O)cc3)=C2)cc1OC | 21 | 53* | -3 | 3 | -5 | 12
CC1=C/C(=C(/c2ccc(O)c(C)c2)c2ccccc2S(=O)(=O)O)C=CC1=O | -1 | -2 | -3 | 16 | . | 3
O=C(N/N=C/c1cccc(Br)c1)C1CC(=O)N(c2ccccc2)C1 (stereo not drawn) | -8 | 8 | -28 | 17 | -5 | -6
SMILES | CHO parental Ca | TAAR1 antagonist | OX1R antag-1 | OX1R antag-2 | GPR7 antag | TAAR1 agonist
CC1Nc2ncnc(N3CCc4ccccc4C3)c2N(Cc2ccc(Cl)cc2)C1=O (stereo not drawn) | -19 | . | -32 | 26 | . | .
Cc1ccc(C(=O)NCC(=O)OCc2nnc(-c3ccc([N+](=O)[O-])cc3)o2)s1 | -14 | -18 | -17 | 38* | . | -1
O=[N+]([O-])c1cccc(NC(=S)Nc2nc(-c3ccc(Cl)cc3Cl)cs2)c1 | 18 | -9 | 0 | 33 | -5 | 6
Cc1ccc(C(=O)NC(=S)NNC(=O)COc2ccccc2C)cc1 | -1 | -13 | -17 | 13 | 1 | 6
Cc1ncc(CO)c(/C=N/NC(=O)c2cc3c(s2)CCCC3)c1O | -12 | -6 | -20 | 50* | -9 | 3
CN(c1ccc(NC(=O)Cc2cn(C)c3ccccc23)cc1)c1ccccn1 | . | 1 | . | . | . | -2
COc1c(C)cc(C(=O)C2CCCN(C(=O)c3ccc4[nH]ccc4c3)C2)cc1C (stereo not drawn) | -19 | -60 | -11 | 75* | -6 | -1
CC(C)c1cc(C(=O)Nc2cc(Br)ccc2O)no1 | 30* | 12 | 16 | 23 | 3 | 3
Cc1ccc(O)c(N=CC2=C(O)c3ccccc3C2=O)c1 | -34 | 8 | -9 | 64 | -5 | 10
COc1cc2c3c(c1)C(C)CC(C)(C)N3C(=O)C2=O (stereo not drawn) | 0 | -45 | -77 | 44* | 14 | -1
CN(C)CCNC(=O)c1c(NC(=O)c2ccccc2)sc2c1CCCC2 | -15 | -7 | -20 | 13 | 2 | 1
CN(C)CCCNS(=O)(=O)c1ccc(N2CCC(c3ccc(Cl)cc3)=N2)cc1 | 11 | 26 | 8 | 16 | 41* | 7
COc1ccc(C(=O)O/N=C(\N)c2ccc(OC)c(OC)c2)c(OC)c1 | -6 | . | 8 | 63* | -7 | .
CCOc1ccc(S(=O)(=O)NCCC(=O)NCCOc2ccccc2OC)cc1 | -21 | -4 | -27 | 17 | . | 1
COc1cc(-c2cc(C(=O)N(C)Cc3ccccc3)c3ccccc3n2)cc(OC)c1OC | -25 | 47 | -36 | -26 | -9 | 5
O=C1[C@H](Cc2ccccc2)NCCCC[C@@H](c2ccc(Cl)cc2)N1Cc1ccc(Cl)cc1 | . | 14 | . | . | . | 41*
O=C(Nc1cccc2ccccc12)c1ccc([N+](=O)[O-])s1 | -6 | 10 | -3 | 11 | -4 | 6
CC(NC(=O)Nc1ccc([N+](=O)[O-])cc1)C(c1ccccc1)N1CCOCC1 (stereo not drawn) | -3 | -3 | -11 | -3 | 6 | 49*
Cc1nc(NCCc2ccccc2)c2oc3ccccc3c2n1 | 46* | 27 | 19 | 37* | -5 | 6
